Measurements reported in ChEMBL document CHEMBL4725346, “Syntheses and Evaluation of New Bisacridine Derivatives for Dual Binding of G-Quadruplex and i-Motif in Regulating Oncogene c-myc Expression” (J Med Chem, 2020).
Activity calls are given as the source filed them. No cut-off for these calls is given here.

How the values were obtained:
[1] = Stabilization of 5'-FAM/3'-TAMRA labeled c-myc promoter i-motif DNA FPy33T (unknown origin) assessed as change in melting temperature at 1 uM by FRET assay (reference value: 53.2 degreeC)
Method in brief: (§1)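 FRET melting of dual FAM/TAMRA-labelled FPy33T annealed in 1× BPES (30 mM potassium phosphate, 1 mM EDTA, 100 mM KCl), pH 5.5. Final 0.2 µM DNA with or without ligand. Excitation 470 nm, emission 530 nm, read every 1 °C over 37–99 °C. ΔTm taken against DNA alone.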

Quadruplex DNA [2] = assay: Stabilization of 5'-FAM/3'-TAMRA labeled c-myc promoter G-quadruplex DNA FPu22T (unknown origin) assessed as change in melting temperature at 1 uM by FRET assay (reference value: 66.5 degreeC); format: nucleic-acid assay
Method in brief: (§2)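 FRET melting of dual FAM/TAMRA-labelled FPu22T annealed in 10 mM Tris-HCl pH 7.4 with KCl. Final 0.2 µM DNA with or without ligand. Excitation 470 nm, emission 530 nm, read every 1 °C over 37–99 °C on a real-time PCR cycler. ΔTm = Tm(DNA+ligand) − Tm(DNA).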

[3] = Stabilization of 5'-FAM/3'-TAMRA labeled hairpin DNA F10T (unknown origin) assessed as change in melting temperature at 1 uM by FRET assay (reference value: 59.1 degreeC)
[4] = Stabilization of c-myc promoter i-motif DNA Py33 (unknown origin) assessed as decrease in negative peak intensity at pH 5.5 measured at 260 nanometer by CD spectroscopy
Method in brief: (§3)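 Py33 at 1 µM in 1× BPES pH 5.5 (pH 6.8 random-coil reference), with or without ligand. Annealed at 95 °C for 5 min, cooled, kept at 4 °C overnight. CD spectra in a 4 mm cuvette over 230–350 nm, three scans averaged, buffer-corrected; peaks followed at 288 and 260 nm.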

[5] = Binding affinity to 5'-biotin labeled c-myc promoter i-motif DNA Py33 (unknown origin) by surface plasmon resonance method
Method in brief: (§4)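 SPR: 5'-biotin DNA diluted to 1 μM and captured (1000 RU) on a sensor chip, with a blank cell as reference. Running buffers: Py33 in 20 mM MES pH 5.8, 100 mM KCl, 0.05% Tween-20; Pu27 and duplex in 50 mM Tris-HCl pH 7.4, 100 mM KCl. Six ligand concentrations serially diluted from DMSO stock. Association 260 s, dissociation 300 s at 25 °C; NaOH regeneration; blank sensorgrams subtracted.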

Quadruplex DNA [6] = assay: Binding affinity to 5'-biotin labeled c-myc promoter G-quadruplex DNA Pu27 (unknown origin) by surface plasmon resonance method; format: nucleic-acid assay; method in brief: as §4
dsDNA = assay: Binding affinity to 5'-biotin labeled duplex DNA (unknown origin) by surface plasmon resonance method; format: nucleic-acid assay; method in brief: as §4
[7] = Stabilization of c-myc promoter i-motif DNA Py33 (unknown origin) assessed as decrease in positive peak intensity at pH 5.5 measured at 288 nanometer by CD spectroscopy; method in brief: as §3
[8] = Stabilization of c-myc promoter i-motif DNA Py33 (unknown origin) assessed as reduction in appearance of random coil confirmation at pH 5.5 by CD spectroscopy; method in brief: as §3
Quadruplex DNA [9] = assay: Stabilization of c-myc promoter G-quadruplex DNA Pu27 (unknown origin) assessed as effect on melting temperature at 5 uM by CD spectroscopy; format: nucleic-acid assay
Method in brief: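 CD melting: Pu27 diluted to 1 µM in 10 mM Tris-HCl, 5 mM KCl, pH 7.4, with or without ligand. Annealed at 95 °C for 5 min, slowly cooled, then heated at 1 °C/min while monitoring 260 nm. Tm obtained by curve fitting.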

[10] = Stabilization of c-myc promoter i-motif DNA Py33 (unknown origin) assessed as effect on melting temperature at 5 uM by CD spectroscopy
Method in brief: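 CD melting: Py33 at 1 µM in 1× BPES pH 6.4, with or without ligand. Annealed at 95 °C for 5 min, slowly cooled, then heated at 1 °C/min while monitoring 260 nm. Tm obtained by curve fitting.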

[11] = Stabilization of c-myc promoter i-motif DNA Py33 (unknown origin) assessed as increase in slower migration band incubated overnight by silver staining based PAGE analysis
Method in brief: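 Py33 (3 µM) co-annealed with increasing ligand in 1× BPES pH 6.8 at 95 °C for 5 min, cooled, held at 4 °C overnight. Run on native 20% acrylamide in 1× TBE at 140 V for 5 h at 5 °C, then silver-stained.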

[12] = Drug uptake in human SiHa cells; format: ADME, cell-based
A-375 = assay: Antiproliferative activity against human A-375 cells after 48 hrs by MTT assay; format: functional, cell-based; settings: A-375, 48 h
Method in brief: (§5)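 Cells seeded at 5.0×10^3 per well, pre-incubated 12 h at 37 °C, 5% CO2, then exposed to compounds for 48 h; DMSO-only control. MTT (2.5 mg/mL) added for 4 h, formazan dissolved in DMSO, absorbance at 570 nm. Each dose tested in triplicate; IC50 from percentage survival relative to negative control.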

HeLa = assay: Antiproliferative activity against human Hela cells after 48 hrs by MTT assay; format: functional, cell-based; method in brief: as §5
A549 = assay: Antiproliferative activity against human A549 cells after 48 hrs by MTT assay; format: functional, cell-based; settings: A549, 48 h; method in brief: as §5
U2OS = assay: Antiproliferative activity against human U2OS cells after 48 hrs by MTT assay; format: functional, cell-based; method in brief: as §5
HCT-116 = assay: Antiproliferative activity against human HCT-116 cells after 48 hrs by MTT assay; format: functional, cell-based; settings: HCT-116, 48 h; method in brief: as §5
SiHa = assay: Antiproliferative activity against human SiHa cells after 48 hrs by MTT assay; format: functional, cell-based; method in brief: as §5
Huh-7 = assay: Antiproliferative activity against human Huh-7 cells after 48 hrs by MTT assay; format: functional, cell-based; settings: Huh-7, 48 h; method in brief: as §5
ssDNA = assay: Binding affinity to 5'-biotin labeled single-stranded DNA Py33 (unknown origin) at <=50 uM by surface plasmon resonance method; format: nucleic-acid assay
Quadruplex DNA [13] = assay: Stabilization of 5'-FAM/3'-TAMRA labeled c-myc promoter G-quadruplex DNA FPu22T (unknown origin) assessed as change in melting temperature at 5 uM by FRET assay (reference value: 66.5 degreeC); format: nucleic-acid assay; method in brief: as §2
[14] = Stabilization of 5'-FAM/3'-TAMRA labeled c-myc promoter i-motif DNA FPy33T (unknown origin) assessed as change in melting temperature at 5 uM by FRET assay (reference value: 53.2 degreeC); method in brief: as §1
[15] = Stabilization of 5'-FAM/3'-TAMRA labeled hairpin DNA F10T (unknown origin) assessed as change in melting temperature at 5 uM by FRET assay
Quadruplex DNA [16] = assay: Stabilization of c-myc promoter G-quadruplex DNA Pu27 (unknown origin) in pH 7.4 Tris-HCl buffer by CD spectroscopy; format: nucleic-acid assay
Method in brief: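 Pu27 at 1 µM in 10 mM Tris-HCl pH 7.4, with or without ligand. Annealed at 95 °C for 5 min, cooled to room temperature, stored at 4 °C overnight. CD spectra taken in a 4 mm cuvette over 230–350 nm, three scans averaged, smoothed and buffer-baseline corrected.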

Quadruplex DNA [17] = assay: Binding affinity to c-myc wild-type promoter G-quadruplex/i-motif (unknown origin) expressed in human SiHa cells assessed as reduction in c-myc transcription by measuring decrease in ratio of renilla/firefly luciferase activity at 1/3 IC50 after 48 hrs by dual-luciferase reporter assay; format: cell-based
Method in brief: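 SiHa cells transfected with 200 ng psiCHECK2 plasmid carrying wild-type, mutant or deleted c-myc promoter. Compounds added 8 h after transfection, then incubated 48 h at 37 °C. Cells washed with ice-cold PBS; Renilla/firefly activity ratio read by dual-luciferase assay.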

Quadruplex DNA [18] = assay: Binding affinity to c-myc promoter G-quadruplex/i-motif in human SiHa cells assessed as reduction in c-myc mRNA level incubated for 24 hrs by qRT-PCR analysis; format: cell-based; settings: dose microM 0.625-2.5, time 24.0 hrs
Method in brief: (§6)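 SiHa cells at 0, 0.625, 1.25 and 2.5 μM for 24 h; DMSO control. Total RNA extracted with TRIzol. 1.5 μg RNA reverse-transcribed with oligo dT18 and M-MLV (42 °C 60 min). PCR of 30 cycles (95/58/72 °C), products run on 1.2% agarose. β-actin as internal control; three repeats.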

Quadruplex DNA [19] = assay: Binding affinity to c-myc promoter G-quadruplex/i-motif in human SiHa cells assessed as reduction in c-myc mRNA level at 1.25 uM incubated for 24 hrs by qRT-PCR analysis; format: cell-based; set-up: scale not given: the % may be the effect or the level left; method in brief: as §6
Quadruplex DNA [20] = assay: Binding affinity to c-myc promoter G-quadruplex/i-motif in human SiHa cells assessed as reduction in c-myc mRNA level at 2.5 uM incubated for 24 hrs by qRT-PCR analysis; format: cell-based; set-up: scale not given: the % may be the effect or the level left; method in brief: as §6
Quadruplex DNA [21] = assay: Binding affinity to c-myc promoter G-quadruplex/i-motif in human SiHa cells assessed as reduction in c-myc mRNA level at 5 uM incubated for 24 hrs by qRT-PCR analysis; format: cell-based; set-up: scale not given: the % may be the effect or the level left
Quadruplex DNA [22] = assay: Binding affinity to c-myc promoter G-quadruplex/i-motif in human SiHa cells assessed as reduction in c-myc expression incubated for 24 hrs by Western blot analysis; format: cell-based
Method in brief: (§7)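 SiHa cells treated 24 h at 0, 0.625, 1.25 and 2.5 μM, then lysed in buffer with 1 mM PMSF. Protein measured by BCA, equal loads run on 8% gel and blotted to PVDF. Probed with anti-c-MYC and anti-β-actin (loading control), HRP anti-rabbit secondary, chemiluminescence read-out.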

Quadruplex DNA [23] = assay: Binding affinity to c-myc promoter G-quadruplex/i-motif in human SiHa cells assessed as reduction in c-myc expression at 1.25 uM incubated for 24 hrs by Western blot analysis; format: cell-based; set-up: scale not given: the % may be the effect or the level left; method in brief: as §7
Quadruplex DNA [24] = assay: Binding affinity to c-myc promoter G-quadruplex/i-motif in human SiHa cells assessed as reduction in c-myc expression at 2.5 uM incubated for 24 hrs by Western blot analysis; format: cell-based; set-up: scale not given: the % may be the effect or the level left; method in brief: as §7
Quadruplex DNA [25] = assay: Binding affinity to c-myc promoter G-quadruplex/i-motif in human SiHa cells assessed as reduction in c-myc expression at 5 uM incubated for 24 hrs by Western blot analysis; format: cell-based; set-up: scale not given: the % may be the effect or the level left

SMILES	ΔTm [1] [°C]	ΔTm (Quadruplex DNA [2]) [°C]	ΔTm [3] [°C]	Kd [5] [µM]	Kd (Quadruplex DNA [6]) [µM]	Kd (dsDNA) [µM]	Activity (Quadruplex DNA [9])	Activity [10]	Drug uptake [12]	IC50 (A-375) [µM]	IC50 (HeLa) [µM]	IC50 (A549) [µM]	IC50 (U2OS) [µM]	IC50 (HCT-116) [µM]	IC50 (SiHa) [µM]	IC50 (Huh-7) [µM]	ΔTm (Quadruplex DNA [13]) [°C]	ΔTm [14] [°C]	ΔTm [15] [°C]	further results
Cc1ccc2nc3ccc(C(=O)NCCCN(C)C)cc3c(NCCCNCCNCCCNc3c4cc(C)ccc4nc4ccc(C(=O)NCCCN(C)C)cc34)c2c1	24.3	17.1	2.8	1	2.7	21.7	Active	Active	Not Active											Activity [4]: Active; Activity [7]: Active; Activity [8]: Active; Activity [11]: Dose-dependent effect
c1ccc2c(NCCNCCNc3c4ccccc4nc4ccccc34)c3ccccc3nc2c1	0.7	15.2	2.5	12.3	4.7	6.5				6.85	13.8	9.79	5.48	11.1	12	20				Activity (ssDNA): inactive
Cc1ccc2nc3ccc(C)cc3c(NCCNCCNc3c4cc(C)ccc4nc4ccc(C)cc34)c2c1																	6.2	16	2.5	
Cc1ccc2nc3ccc(C)cc3c(NCCOCCOCCNc3c4cc(C)ccc4nc4ccc(C)cc34)c2c1	1	13.5	2.3	26.2	3.6	22.1	Active	inactive	Active	1.75	1.36	2.26	1.23	2.12	0.56	1.95				Activity (Quadruplex DNA [16]): Active; Activity (Quadruplex DNA [17]): Active; Activity (Quadruplex DNA [18]): Dose-dependent effect; Activity (Quadruplex DNA [19]): 32.6%; Activity (Quadruplex DNA [20]): 55.8%; Activity (Quadruplex DNA [21]): 79.8%; Activity (Quadruplex DNA [22]): Dose-dependent effect; Activity (Quadruplex DNA [23]): 25.3%; Activity (Quadruplex DNA [24]): 42.2%; Activity (Quadruplex DNA [25]): 62.3%
Cc1ccc2nc3ccc(C)cc3c(NCCN(C)C)c2c1	2.7	6.2	4.1			13.1											8.3	10	6.8	
